This note sets out measurements from ChEMBL document CHEMBL4411336, “2-Aminothiazole Derivatives as Selective Allosteric Modulators of the Protein Kinase CK2. 2. Structure-Based Optimization and Investigation of Effects Specific to the Allosteric Mode of Action” (J Med Chem, 2019).

The target of data set [1] is T1, Casein kinase II subunit alpha (Homo sapiens, UniProt P68400). The experiment in a line: Inhibition of recombinant human GST-tagged CK2alpha in presence of ATP by radiometric kinase assay.
Target sequence in this assay (P68400 whole entry): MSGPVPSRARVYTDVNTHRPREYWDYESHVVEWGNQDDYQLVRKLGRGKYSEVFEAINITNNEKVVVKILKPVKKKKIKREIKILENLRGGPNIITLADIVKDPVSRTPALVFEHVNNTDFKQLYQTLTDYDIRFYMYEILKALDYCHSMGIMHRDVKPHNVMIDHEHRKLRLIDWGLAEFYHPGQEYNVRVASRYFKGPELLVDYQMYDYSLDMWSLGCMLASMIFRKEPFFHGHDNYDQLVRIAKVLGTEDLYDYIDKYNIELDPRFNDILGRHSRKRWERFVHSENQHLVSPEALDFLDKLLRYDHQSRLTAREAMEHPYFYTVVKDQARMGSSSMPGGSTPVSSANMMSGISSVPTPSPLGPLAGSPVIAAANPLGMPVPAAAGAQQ
Data set [2] relates to 786-0. The experiment in a line: Growth inhibition of human 786-0 cells at 25 uM after 24 hrs by MTT assay relative to control. Type of data set: functional. The settings on record: 786-0, 24 h, read-out: GI.
Data set [3] deals with 786-0. Description: Growth inhibition of human 786-0 cells after 24 hrs by MTT assay. The settings on record: 786-0, 24 h. Type of data set: functional. The method, boiled down:
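786-O grown in RPMI 1640 with 10% FCS, pen/strep, 37 °C, 5% CO2; assays in medium with 0.1% or 0.5% serum. Cells seeded at 1 × 10^4/well, next day given fresh medium with inhibitor at various concentrations, DMSO (0.25%) control, 24 h. MTT 2 h at 37 °C, SDS/HCl solubilization 4 h, absorbance 570 nm. GI50 by linear interpolation on log[c] scale; at least two independent experiments.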

The target in data set [4] is T1, Casein kinase II subunit alpha. To be noted: HeLa, 40 uM.
Target sequence in this assay (P68400 whole entry, looked up): as the sequence (P68400 whole entry) above
In data set [5] the target is Activin receptor type-1 (Homo sapiens) (UniProt Q04771). The experiment in a line: Inhibition of recombinant human catalytic GST-tagged ACVR1 expressed in baculovirus expression system assessed as reduction in enzyme activity at 5 uM in presence of ATP relative to control.
Data set [6] addresses Casein kinase I isoform gamma-1 (Homo sapiens) (UniProt Q9HCP0). Description: Inhibition of recombinant full length human GST-tagged CK1gamma1 expressed in baculovirus expression system assessed as reduction in enzyme activity at 5 uM in presence of ATP relative to control.
Data set [7] deals with Glycogen synthase kinase-3 beta (Homo sapiens) (UniProt P49841). The experiment in a line: Inhibition of recombinant full length human His-tagged GSK3beta expressed in baculovirus expression system assessed as reduction in enzyme activity at 5 uM in presence of ATP relative to control.
The species entered for the next data set is Homo sapiens. The experiment in a line: Inhibition of human PI3K assessed as reduction in enzyme activity at 5 uM in presence of ATP relative to control.
In data set [8] the target is Serine/threonine-protein kinase pim-1 (Homo sapiens) (UniProt P11309). The experiment in a line: Inhibition of recombinant full length human His-tagged PIM1 expressed in baculovirus expression system assessed as reduction in enzyme activity at 5 uM in presence of ATP relative to control.
Data set [9] concerns the target Aurora kinase B (Homo sapiens) (UniProt Q96GD4). Description: Inhibition of recombinant full length human His-tagged AURKB expressed in baculovirus expression system assessed as reduction in enzyme activity at 5 uM in presence of ATP relative to control.
The target of data set [10] is Receptor tyrosine-protein kinase erbB-2 (Homo sapiens) (UniProt P04626). Description: Inhibition of human His-tagged ERBB2 expressed in baculovirus expression system assessed as reduction in enzyme activity at 5 uM in presence of ATP relative to control. The arrangement: scale not given: the % may be the effect or the level left.
Data set [11] concerns the target Dual specificity protein kinase CLK4 (Homo sapiens) (UniProt Q9HAZ1). Description: Inhibition of recombinant full length human GST-tagged CLK4 expressed in baculovirus expression system assessed as reduction in enzyme activity at 5 uM in presence of ATP relative to control.
Data set [12] is described as follows: Growth inhibition of human RPTEC cells after 24 hrs by MTT assay. The class given is cell-based. (Formazan colour is commonly taken as a measure of viable cells.)
Data set [13] in a line: Growth inhibition of human MCF10A cells after 24 hrs by MTT assay. Type of data set: cell-based, MCF-10A.
A further data set concerns NCI-H1299. Description: Growth inhibition of human H1299 cells after 24 hrs by MTT assay. The class given is functional. To be noted: NCI-H1299, 24 h.
The next data set deals with PC-3. Description: Growth inhibition of human PC3 cells after 24 hrs by MTT assay. Type of data set: functional. To be noted: PC-3, 24 h.
Another data set relates to DU-145. The experiment in a line: Growth inhibition of human DU145 cells after 24 hrs by MTT assay. The class given is functional. The settings on record: DU-145, 24 h.
The subject of a further data set is U138-MG. The experiment in a line: Growth inhibition of human U138MG cells after 24 hrs by MTT assay. Type of data set: functional.
Data set [14] concerns the target Serine/threonine-protein kinase pim-1 (Homo sapiens) (UniProt P11309). Description: Inhibition of human PIM1 assessed as reduction in enzyme activity at 5 uM in presence of ATP relative to control. The arrangement: scale not given: the % may be the effect or the level left.
In data set [15] the target is Epidermal growth factor receptor (Homo sapiens) (UniProt P00533). The experiment in a line: Inhibition of human EGFR assessed as reduction in enzyme activity at 5 uM in presence of ATP relative to control. Also on record: scale not given: the % may be the effect or the level left.
For data set [16], the target named is Dual specificity protein kinase CLK2 (Homo sapiens) (UniProt P49760). To be noted: 5 uM.
Data set [17] deals with Tyrosine-protein kinase ABL1 (Homo sapiens) (UniProt P00519). The settings on record: 5 uM.
In data set [18] the target is Serine/threonine-protein kinase Chk2 (Homo sapiens) (UniProt O96017). To be noted: 5 uM.
Data set [19] addresses Dual specificity protein kinase CLK1 (Homo sapiens) (UniProt P49759). To be noted: 5 uM.
In data set [20] the target is Cyclin-dependent kinase 1/cyclin B1 (Homo sapiens) (UniProt P06493+P14635). To be noted: 5 uM.
Data set [21] concerns 786-0. Description: cells. To be noted: Homo sapiens, 786-0, 24 h.
For data set [22], the system named is 786-0. The experiment in a line: cells. The settings on record: Homo sapiens, 786-0, 24 h. The source holds these as a separate data set.

pEC50, pIC50: −log10 of the molar value. Active and inactive are the calls of the source. The rule behind the calls is not given here.

Sequence of Serine/threonine-protein kinase pim-1 (Homo sapiens) (P11309 whole entry, looked up): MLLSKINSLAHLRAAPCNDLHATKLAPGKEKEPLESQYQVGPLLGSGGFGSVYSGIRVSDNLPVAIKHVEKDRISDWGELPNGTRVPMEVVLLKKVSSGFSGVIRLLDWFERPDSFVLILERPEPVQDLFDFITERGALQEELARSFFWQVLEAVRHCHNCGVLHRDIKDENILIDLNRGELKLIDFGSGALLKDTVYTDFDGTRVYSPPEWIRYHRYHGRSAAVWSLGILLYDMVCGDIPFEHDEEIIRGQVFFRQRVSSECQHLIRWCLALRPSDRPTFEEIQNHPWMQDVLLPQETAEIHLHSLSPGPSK
Sequence of Glycogen synthase kinase-3 beta (Homo sapiens) (P49841 whole entry, looked up): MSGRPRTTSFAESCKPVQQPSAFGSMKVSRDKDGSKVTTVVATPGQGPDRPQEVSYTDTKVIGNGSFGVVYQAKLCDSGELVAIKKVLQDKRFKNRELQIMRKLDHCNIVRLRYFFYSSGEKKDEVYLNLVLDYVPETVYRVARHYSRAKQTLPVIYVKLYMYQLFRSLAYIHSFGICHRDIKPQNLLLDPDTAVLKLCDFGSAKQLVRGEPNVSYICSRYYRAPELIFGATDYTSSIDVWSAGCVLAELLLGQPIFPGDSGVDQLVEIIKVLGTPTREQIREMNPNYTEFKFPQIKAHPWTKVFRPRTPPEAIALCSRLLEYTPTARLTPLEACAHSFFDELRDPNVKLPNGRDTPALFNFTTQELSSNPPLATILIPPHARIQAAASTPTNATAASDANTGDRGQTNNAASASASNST
Sequence of Dual specificity protein kinase CLK4 (Homo sapiens) (Q9HAZ1 whole entry, looked up): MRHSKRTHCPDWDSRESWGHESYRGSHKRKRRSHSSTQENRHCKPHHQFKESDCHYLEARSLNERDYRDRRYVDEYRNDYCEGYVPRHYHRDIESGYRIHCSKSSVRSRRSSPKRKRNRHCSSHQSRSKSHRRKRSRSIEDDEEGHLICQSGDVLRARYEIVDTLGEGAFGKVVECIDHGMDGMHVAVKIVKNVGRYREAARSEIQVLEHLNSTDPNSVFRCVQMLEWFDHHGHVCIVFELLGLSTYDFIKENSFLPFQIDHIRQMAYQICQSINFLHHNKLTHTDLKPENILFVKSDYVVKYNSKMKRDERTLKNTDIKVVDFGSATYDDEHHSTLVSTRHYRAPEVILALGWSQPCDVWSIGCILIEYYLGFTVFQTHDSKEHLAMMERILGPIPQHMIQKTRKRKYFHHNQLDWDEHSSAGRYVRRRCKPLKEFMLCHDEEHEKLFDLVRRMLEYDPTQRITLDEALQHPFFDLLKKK
Sequence of Dual specificity protein kinase CLK2 (Homo sapiens) (P49760 whole entry, looked up): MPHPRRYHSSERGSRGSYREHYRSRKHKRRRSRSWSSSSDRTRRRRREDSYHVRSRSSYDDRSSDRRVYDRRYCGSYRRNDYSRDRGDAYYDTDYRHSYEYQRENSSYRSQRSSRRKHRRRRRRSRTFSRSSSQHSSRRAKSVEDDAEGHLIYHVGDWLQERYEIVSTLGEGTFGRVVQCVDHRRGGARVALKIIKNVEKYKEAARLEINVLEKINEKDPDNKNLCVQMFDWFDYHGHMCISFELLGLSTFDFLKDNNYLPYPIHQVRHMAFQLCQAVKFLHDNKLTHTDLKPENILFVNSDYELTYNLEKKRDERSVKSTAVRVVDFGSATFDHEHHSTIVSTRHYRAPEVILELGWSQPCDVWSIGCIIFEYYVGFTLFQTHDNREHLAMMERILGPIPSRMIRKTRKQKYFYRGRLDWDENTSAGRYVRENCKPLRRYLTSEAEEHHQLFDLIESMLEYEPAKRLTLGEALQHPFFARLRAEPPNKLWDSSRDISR
Sequence of Serine/threonine-protein kinase Chk2 (Homo sapiens) (O96017 whole entry): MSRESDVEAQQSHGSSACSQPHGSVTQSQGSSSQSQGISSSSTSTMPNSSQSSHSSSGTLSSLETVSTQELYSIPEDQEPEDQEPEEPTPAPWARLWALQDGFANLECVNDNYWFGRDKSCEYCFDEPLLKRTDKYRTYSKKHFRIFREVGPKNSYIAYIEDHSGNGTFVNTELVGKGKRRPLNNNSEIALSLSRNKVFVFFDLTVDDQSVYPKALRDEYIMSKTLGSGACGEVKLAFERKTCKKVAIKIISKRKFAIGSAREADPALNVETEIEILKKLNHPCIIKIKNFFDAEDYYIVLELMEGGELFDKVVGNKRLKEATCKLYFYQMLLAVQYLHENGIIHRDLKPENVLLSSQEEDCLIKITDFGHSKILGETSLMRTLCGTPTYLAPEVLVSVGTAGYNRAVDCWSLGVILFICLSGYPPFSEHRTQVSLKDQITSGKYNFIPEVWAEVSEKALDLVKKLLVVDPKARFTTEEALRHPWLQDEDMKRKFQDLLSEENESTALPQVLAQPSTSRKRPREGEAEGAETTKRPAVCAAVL
Sequence of Activin receptor type-1 (Homo sapiens) (Q04771 whole entry, canonical isoform): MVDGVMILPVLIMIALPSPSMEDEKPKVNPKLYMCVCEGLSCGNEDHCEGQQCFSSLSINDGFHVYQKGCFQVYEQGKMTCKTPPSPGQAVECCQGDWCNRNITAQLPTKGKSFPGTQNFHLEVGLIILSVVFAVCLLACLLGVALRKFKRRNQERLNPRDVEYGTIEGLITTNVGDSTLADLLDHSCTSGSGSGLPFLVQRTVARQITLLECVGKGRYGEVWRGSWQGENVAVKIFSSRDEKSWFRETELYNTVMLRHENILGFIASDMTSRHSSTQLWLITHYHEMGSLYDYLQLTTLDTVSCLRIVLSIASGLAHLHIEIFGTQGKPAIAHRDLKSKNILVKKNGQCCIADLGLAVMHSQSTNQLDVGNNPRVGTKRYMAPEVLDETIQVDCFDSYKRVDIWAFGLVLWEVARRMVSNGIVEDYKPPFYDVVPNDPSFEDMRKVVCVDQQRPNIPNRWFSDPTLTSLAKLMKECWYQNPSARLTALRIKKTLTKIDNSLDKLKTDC
Sequence of Dual specificity protein kinase CLK1 (Homo sapiens) (P49759 whole entry, looked up): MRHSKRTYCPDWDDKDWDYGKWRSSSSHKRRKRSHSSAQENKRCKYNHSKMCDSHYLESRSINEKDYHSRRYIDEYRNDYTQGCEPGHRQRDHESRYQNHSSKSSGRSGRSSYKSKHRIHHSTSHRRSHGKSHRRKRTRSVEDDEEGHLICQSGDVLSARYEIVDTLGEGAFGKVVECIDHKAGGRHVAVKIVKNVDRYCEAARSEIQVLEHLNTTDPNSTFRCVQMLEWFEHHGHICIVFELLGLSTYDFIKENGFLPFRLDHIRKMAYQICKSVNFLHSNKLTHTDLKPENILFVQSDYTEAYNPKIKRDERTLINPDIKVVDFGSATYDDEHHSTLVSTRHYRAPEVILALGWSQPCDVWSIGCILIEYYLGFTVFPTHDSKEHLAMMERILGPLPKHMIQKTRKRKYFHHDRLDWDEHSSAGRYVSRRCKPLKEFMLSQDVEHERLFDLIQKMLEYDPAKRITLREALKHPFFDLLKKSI
Sequence of Receptor tyrosine-protein kinase erbB-2 (Homo sapiens) (P04626 whole entry): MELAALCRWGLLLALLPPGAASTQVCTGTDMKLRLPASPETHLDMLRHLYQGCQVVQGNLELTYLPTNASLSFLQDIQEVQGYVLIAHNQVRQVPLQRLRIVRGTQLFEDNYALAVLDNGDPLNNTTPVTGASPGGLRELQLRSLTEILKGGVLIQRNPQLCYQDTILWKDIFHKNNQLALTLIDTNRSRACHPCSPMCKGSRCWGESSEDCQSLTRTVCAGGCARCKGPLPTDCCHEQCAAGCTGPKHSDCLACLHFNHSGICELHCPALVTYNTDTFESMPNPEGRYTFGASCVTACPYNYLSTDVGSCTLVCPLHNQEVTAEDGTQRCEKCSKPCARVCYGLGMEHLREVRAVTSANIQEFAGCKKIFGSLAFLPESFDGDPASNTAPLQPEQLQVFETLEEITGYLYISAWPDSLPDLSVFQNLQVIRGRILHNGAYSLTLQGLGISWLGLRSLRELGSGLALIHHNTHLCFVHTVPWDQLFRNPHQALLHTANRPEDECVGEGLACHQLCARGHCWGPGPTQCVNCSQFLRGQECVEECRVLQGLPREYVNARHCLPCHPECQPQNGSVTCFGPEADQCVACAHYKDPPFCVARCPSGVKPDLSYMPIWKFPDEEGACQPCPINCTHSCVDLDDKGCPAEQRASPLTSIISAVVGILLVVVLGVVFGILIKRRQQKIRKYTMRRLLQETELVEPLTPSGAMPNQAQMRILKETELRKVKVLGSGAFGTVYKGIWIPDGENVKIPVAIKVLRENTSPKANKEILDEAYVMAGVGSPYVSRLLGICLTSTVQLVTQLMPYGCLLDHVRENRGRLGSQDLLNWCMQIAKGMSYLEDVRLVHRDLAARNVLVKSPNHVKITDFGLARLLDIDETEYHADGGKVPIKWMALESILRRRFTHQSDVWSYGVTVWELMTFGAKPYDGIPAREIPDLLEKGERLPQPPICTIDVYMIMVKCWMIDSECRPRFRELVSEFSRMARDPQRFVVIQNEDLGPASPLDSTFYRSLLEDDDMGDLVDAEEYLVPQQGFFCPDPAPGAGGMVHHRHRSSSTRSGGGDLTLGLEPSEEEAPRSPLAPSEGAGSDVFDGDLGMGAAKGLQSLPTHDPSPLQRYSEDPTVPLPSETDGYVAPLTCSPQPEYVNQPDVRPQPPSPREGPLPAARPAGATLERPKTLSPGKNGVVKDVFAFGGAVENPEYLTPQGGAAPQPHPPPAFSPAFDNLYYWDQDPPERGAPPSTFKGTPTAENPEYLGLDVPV

Regarding `O=C(O)c1ccc(Nc2nc(-c3ccc(O)cc3O)cs2)cc1`, in [1], the pIC50 was 5.15.
Take `O=[N+]([O-])c1cccc(-c2csc(Nc3ccccc3)n2)c1`: the pIC50 in [1] is below 4.60.
As to `CC(=O)OCOC(=O)c1ccc(Nc2nc(-c3ccsc3)cs2)cc1`, the inhibition of growth at 25 µM in the data set with 786-0 [2] was 48%.
Regarding `CS(=O)(=O)NC(=O)c1ccc(Nc2nc(-c3ccc4ccccc4c3)cs2)cc1`, the inhibition of growth at 25 µM in the data set on 786-0 [2] worked out at 23%.
In the case of `CC(C)(C)c1csc(Nc2ccc(C(=O)O)cc2)n1`, in data set [1], the pIC50 was below 4.30.
For `COC(=O)c1ccc(Nc2nc(-c3cccc([N+](=O)[O-])c3)cs2)cc1`, the pIC50 in [1] is below 4.60.
Take `O=C(O)c1ccc(Nc2nc(-c3cccc(Br)c3)cs2)cc1`: in the data set with 786-0 [3], it took 25 µM to inhibit growth by half (GI50). For the same molecule, the inhibition entry in data set [4] is “Active”.
Take `c1ccc(Nc2nc(-c3ccc4ccccc4c3)cs2)cc1`: the pIC50 in data set [1] is below 4.30.
Consider `CC(=O)OCOC(=O)c1ccc(Nc2nc(-c3ccc4ccccc4c3)cs2)cc1`, for which the inhibition of growth at 25 µM with 786-0 [2] turned out to be 45%.
As for `O=C(O)c1ccc(Nc2nc(-c3ccc4ccccc4c3)cs2)cc1O`, the inhibition in data set [5] turned out to be 0%; in data set [6], 32%; in [7], 41%; in the data set listed under Homo sapiens it was 53%; in data set [8] it was 60%; in [9], 62%. Besides, the inhibition is 23% in data set [11]; 20 to 30% in data set [16]; 20 to 30% in data set [17]; 20 to 30% in [18]; 20 to 30% in data set [19]; 20 to 30% in [20]. Moreover, the figures for the Activity in [10], in [14] and in data set [15] were 70%, 60% and 21%, respectively. Further, the inhibition of growth at 25 µM in the data set on 786-0 [2] amounted to 87%. Further, the GI50 at 24 h amounted to 27 µM in data set [12] and 10 µM in data set [13]. Also, the GI50 in the data set with 786-0 [3] was found to be 5 µM; in the data set on NCI-H1299 it was 9 µM; in the data set with PC-3, 7 µM; in the data set with DU-145 it was 20 µM; with U138-MG, 13 µM. The negative logarithm of the EC50 (pEC50) in the data set on 786-0 [21] is 5.34; in the data set on 786-0 [22], 5.31.
Take `O=C(O)Cc1ccc(Nc2nc(-c3cccc([N+](=O)[O-])c3)cs2)cc1`: in data set [1], the pIC50 was below 4.30.
As to `Cc1ccc(S(=O)(=O)NC(=O)c2ccc(Nc3nc(-c4ccc5ccccc5c4)cs3)cc2)cc1`, the inhibition of growth at 25 µM with 786-0 [2] worked out at 87%.
In the case of `CC(=O)OCOC(=O)c1ccc(Nc2nc(-c3cccc([N+](=O)[O-])c3)cs2)cc1`, in the data set on 786-0 [2], the inhibition of growth at 25 µM worked out at 42%.
Turning to `N#Cc1ccc(Nc2nc(-c3ccc4ccccc4c3)cs2)cc1`, the negative-log IC50 (pIC50) in data set [1] is below 4.30.

The term pIC50 denotes the IC50 on a negative log10 scale, so that one unit is a factor of ten. The term GI50 denotes the concentration that inhibits growth by half. The term inhibition denotes the share of the control response that was lost under treatment. Broadly, the pEC50 is the EC50 on a negative log10 scale, so that one unit is a factor of ten.
